Assay results published in ChEMBL document CHEMBL1123069, “[[(4,5-Dihydro-2-oxazolyl)phenoxy]alkyl]isoxazoles. Inhibitors of picornavirus uncoating” (1985).
≈ marks a conversion by molar mass, not a printed value. Calls of active or inactive are those of the source. The rule behind the calls is not given here.

Columns and labels:
[1] = tested on: Enterovirus; test: In vitro antiviral activity against Rhinovirus type-2; type: functional
[2] = organism: Mus musculus; test: MIC at the Maximal testable level in mice was evaluated; type: functional; settings: read-out: MIC
[3] = In vitro antiviral activity against mice infected intracerebrally with Poliovirus type-2; type: functional
[4] = tested on: Mus musculus; test: In vitro antiviral activity against mice infected intracerebrally with Poliovirus type-2; IA=Inactive; type: functional, organism-based
[5] = tested on: Mus musculus; test: In vivo antiviral activity at 32 mg/kg oral dose in mice infected with Poliovirus; 15/20; type: functional
Outline: (§1)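 Mice given oral drug or placebo starting 1 h before intracerebral infection with poliovirus type 2. Doses were 4, 8, 16 or 32 mg/kg, with 20 mice per group. Survival was scored as % survivors and number surviving out of total, with the test ending 20 days post-infection.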

[6] = tested on: Mus musculus; test: In vivo antiviral activity at 16 mg/kg oral dose in mice infected with Poliovirus;13/20; type: functional; outline: as §1
[7] = tested on: Mus musculus; test: In vivo antiviral activity at 4 mg/kg oral dose in mice infected with Poliovirus; type: functional; outline: as §1
[8] = tested on: Mus musculus; test: Prevention of Echo-9-Induced Paralysis in Suckling mice by intraperitoneal administration at dose 33 mg/kg; expressed as no. nonparalyzed/total 29/30; type: functional
Outline: (§2)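 Suckling mice infected subcutaneously with a lethal dose of ECHO-9 virus. Intraperitoneal dosing at 1.0, 3.3, 10 or 33 mg/kg, or placebo, began 1 h before infection and continued once daily for 8 days. Groups of 30 animals were scored for paralysis, and the test ended 14 days post-infection. Results are given as % nonparalyzed (± spread) and as the nonparalyzed/total count.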

[9] = organism: Mus musculus; test: Prevention of Echo-9-Induced Paralysis in Suckling mice with Placebo; Expressed as % nonparalyzed; type: functional; outline: as §2
[10] = tested on: Mus musculus; test: Prevention of Echo-9-Induced Paralysis in Suckling mice by intraperitoneal administration at dose 10 mg/kg; expressed as no. nonparalyzed/total 19/30; type: functional; outline: as §2
[11] = tested on: Mus musculus; test: Prevention of Echo-9-Induced Paralysis in Suckling mice by intraperitoneal administration at dose 1 mg/kg; Expressed as % nonparalyzed; type: functional; outline: as §2
[12] = organism: Mus musculus; test: Prevention of Echo-9-Induced Paralysis in Suckling mice with Placebo; expressed as no. nonparalyzed/total 0/30; type: functional; outline: as §2
[13] = tested on: Mus musculus; test: Prevention of Echo-9-Induced Paralysis in Suckling mice by intraperitoneal administration at dose 10 mg/kg; Expressed as % nonparalyzed; type: functional; outline: as §2
[14] = tested on: Mus musculus; test: Prevention of Echo-9-Induced Paralysis in Suckling mice by intraperitoneal administration at dose 3.3 mg/kg; expressed as no. nonparalyzed/total 6/30; type: functional; outline: as §2
[15] = tested on: Mus musculus; test: In vivo antiviral activity of the compound in Placebo treated mice infected with Poliovirus; 4/20; type: functional; outline: as §1
[16] = tested on: Mus musculus; test: In vivo antiviral activity at 8 mg/kg oral dose in mice infected with Poliovirus; 9/20; type: functional; outline: as §1
[17] = tested on: Mus musculus; test: In vivo antiviral activity of the compound in Placebo treated mice infected with Poliovirus; type: functional; outline: as §1
[18] = tested on: Mus musculus; test: In vivo antiviral activity at 4 mg/kg oral dose in mice infected with Poliovirus; 8/20; type: functional; outline: as §1
[19] = tested on: Mus musculus; test: Prevention of Echo-9-Induced Paralysis in Suckling mice by intraperitoneal administration at dose 1 mg/kg; expressed as no. nonparalyzed/total 2/30; type: functional; outline: as §2
[20] = tested on: Mus musculus; test: In vivo antiviral activity at 32 mg/kg oral dose in mice infected with Poliovirus; type: functional; outline: as §1
[21] = tested on: Mus musculus; test: In vivo antiviral activity at 16 mg/kg oral dose in mice infected with Poliovirus; type: functional; outline: as §1
[22] = tested on: Mus musculus; test: Prevention of Echo-9-Induced Paralysis in Suckling mice by intraperitoneal administration at dose 33 mg/kg; Expressed as % nonparalyzed; type: functional; outline: as §2
[23] = tested on: Mus musculus; test: In vivo antiviral activity at 8 mg/kg oral dose in mice infected with Poliovirus; type: functional; outline: as §1
[24] = tested on: Mus musculus; test: Prevention of Echo-9-Induced Paralysis in Suckling mice by intraperitoneal administration at dose 3.3 mg/kg; Expressed as % nonparalyzed; type: functional; outline: as §2

Row | Structure (SMILES) | MIC [1] [µg/mL] | maximal testable concentration [2] [µg/mL] | MIC [3] [µg/mL] | other results
1 | Cc1cc(CCCCCCCOc2ccc(C3=NCC(C)O3)cc2)on1 (stereo not given) | 0.06 (≈ 0.168 µM) | 6.2 | 0.49 (≈ 1.37 µM) | –
2 | Cc1cc(CCCCCCCOc2ccc(C3=NC(C)(C)CO3)cc2)on1 | 0.06 (≈ 0.162 µM) | 3.1 | 1.1 (≈ 2.97 µM) | –
3 | CCOC(=O)c1ccc(OCCCCCCCc2cc(C)no2)cc1 | 0.025 (≈ 0.0724 µM) | – | > 0.8 | –
4 | Cc1cc(CCCCOc2ccc(C3=NCCO3)cc2)on1 | 0.53 (≈ 1.76 µM) | 6.2 | 0.49 (≈ 1.63 µM) | –
5 | COc1ccc(OCCCCCCCc2cc(C)no2)c(Cl)c1 | 0.04 (≈ 0.118 µM) | – | 0.05 (≈ 0.148 µM) | –
6 | COCC1CN=C(c2ccc(OCCCCCCCc3cc(C)no3)cc2)O1 (stereo not given) | 0.2 (≈ 0.517 µM) | 3.1 | – | MIC [4]: inactive
7 | Cc1cc(CCCCCCCOc2ccc(C3=N[C@H](C)CO3)cc2)on1 | 0.02 (≈ 0.0561 µM) | 3.1 | 0.16 (≈ 0.449 µM) | –
8 | Cc1cc(CCCCCCOc2ccc(C3=NCCO3)cc2)on1 | 0.12 (≈ 0.365 µM) | 3.1 | 0.008 (≈ 0.0244 µM) | –
9 | Cc1cc(CCCCCCCOc2ccc(C3=NC(C)CO3)cc2)on1 (stereo not given) | 0.04 (≈ 0.112 µM) | 3.1 | 0.12 (≈ 0.337 µM) | –
10 | Cc1cc(CCCCCCCOc2ccc(C3=NCCO3)cc2)on1 [DISOXARIL] | 0.1 (≈ 0.292 µM) | 6.2 | 0.004 (≈ 0.0117 µM) | No. of survivors/total [5]: 15; No. of survivors/total [6]: 13; Survivors [7]: 40%; Activity [8]: 29; Activity [9]: 0%; Activity [10]: 19; Activity [11]: 6.7%; Activity [12]: 0; Activity [13]: 63.7%; Activity [14]: 6; No. of survivors/total [15]: 4; No. of survivors/total [16]: 9; Survivors [17]: 20%; No. of survivors/total [18]: 8; Activity [19]: 2; Survivors [20]: 71%; Survivors [21]: 65%; Activity [22]: 96.7%; Survivors [23]: 45%; Activity [24]: 20%
11 | Cc1cc(CCCCCCCOc2ccc(C3=NC(CO)CO3)cc2)on1 (stereo not given) | 0.9 (≈ 2.42 µM) | 3.1 | – | MIC [4]: inactive
12 | Cc1cc(CCCCCCCCOc2ccc(C3=NCCO3)cc2)on1 | 0.16 (≈ 0.449 µM) | 8 | 0.01 (≈ 0.0281 µM) | –
13 | Cc1cc(CCCCCCCOc2ccc(C3=NCC(CO)O3)cc2)on1 (stereo not given) | 1.6 (≈ 4.3 µM) | 3.1 | 2.6 (≈ 6.98 µM) | –
14 | Cc1cc(CCCCCOc2ccc(C3=NCCO3)cc2)on1 | 0.1 (≈ 0.318 µM) | 3.1 | 0.003 (≈ 0.00954 µM) | –
